Laboratory results as given in ChEMBL document CHEMBL1828592, “Synthesis and anti-microbial activity of some 1- substituted amino-4,6-dimethyl-2-oxo-pyridine-3-carbonitrile derivatives” (2011).
Active and inactive are the calls of the source. The calls are words filed in the database; no cut-off is given here.

How the values were obtained:
Bacillus subtilis [1] = assay: Antibacterial activity against Bacillus subtilis RCMB 000107 at 10 mg/ml after 24 hrs by diffusion agar technique; assay type: functional; settings: for zone of inhibition at 10000 µg/mL: RCMB 000107, 24 h, read-out: IZ
In short: (§1)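 Agar well diffusion: 24 h bacterial culture pellets (approx. 10^4–10^6 CFU/mL) spread on nutrient agar, pH 7.0. Wells (6 mm) loaded with 100 μL sample at 10 mg/mL in DMSO; DMSO control. Incubated 37 °C, 24 h. Inhibition zone (mm, beyond well) measured three times by caliper and averaged; three runs per strain; mean ± SD.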

Candida albicans [2] = assay: Antifungal activity against Candida albicans RCMB 005002 at 10 mg/ml after 3 to 4 days by agar well diffusion method; assay type: functional; settings: for zone of inhibition at 10000 µg/mL: read-out: IZ
In short: (§2)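 Patient-isolated fungi, purified by single-spore isolation, were grown 3–4 days in Sabouraud dextrose broth to about 10^5 CFU/mL. 0.1 mL was spread on Sabouraud dextrose agar. Wells were sealed at the bottom with 0.8% soft agar and loaded with 100 μL sample (10 mg/mL, DMSO); DMSO was the control. Incubated 30 °C, 3–4 days. Zone read three times by caliper and averaged; mean ± SD.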

Escherichia coli [3] = assay: Antibacterial activity against Escherichia coli RCMB 000103 at 10 mg/ml after 24 hrs by diffusion agar technique; assay type: functional; settings: for zone of inhibition at 10000 µg/mL: RCMB 000103, 24 h, read-out: IZ; in short: as §1
Staphylococcus aureus [4] = assay: Antibacterial activity against Staphylococcus aureus RCMB 000106 at 10 mg/ml after 24 hrs by diffusion agar technique; assay type: functional; settings: for zone of inhibition at 10000 µg/mL: RCMB 000106, 24 h, read-out: IZ; in short: as §1
Geotrichum candidum [5] = assay: Antifungal activity against Geotrichum candidum RCMB 052006 at 10 mg/ml after 3 to 4 days by agar well diffusion method; assay type: functional; settings: for zone of inhibition at 10000 µg/mL: read-out: IZ; in short: as §2
Aspergillus fumigatus [6] = assay: Antifungal activity against Aspergillus fumigatus RCMB 002003 at 10 mg/ml after 3 to 4 days by agar well diffusion method; assay type: functional; settings: for zone of inhibition at 10000 µg/mL: read-out: IZ; in short: as §2
[7] = tested on: Syncephalastrum racemosum; assay: Antifungal activity against Syncephalastrum racemosum RCMB 005003 at 10 mg/ml after 3 to 4 days by agar well diffusion method; assay type: functional, organism-based; in short: as §2
Pseudomonas aeruginosa [8] = assay: Antibacterial activity against Pseudomonas aeruginosa RCMB 000102 at 10 mg/ml after 24 hrs by diffusion agar technique; assay type: functional; settings: for zone of inhibition at 10000 µg/mL: RCMB 000102, 24 h, read-out: IZ; in short: as §1
Pseudomonas aeruginosa [9] = assay: Antibacterial activity against Pseudomonas aeruginosa RCMB 000102 at 30 ug/ml after 24 hrs by diffusion agar technique; assay type: functional; settings: RCMB 000102, 24 h, read-out: IZ
In short: (§3)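 Reference antibiotic tested at 30 μg/mL, 100 μL per 6 mm well in agar diffusion on nutrient agar (pH 7.0) seeded with approx. 10^4–10^6 CFU/mL bacteria. Incubated 37 °C for 24 h. Inhibition zone beyond well diameter (mm) read by caliper in triplicate and averaged; mean ± SD.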

Escherichia coli [10] = assay: Antibacterial activity against Escherichia coli RCMB 000103 at 30 ug/ml after 24 hrs by diffusion agar technique; assay type: functional; settings: RCMB 000103, 24 h, read-out: IZ
In short: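 Agar well diffusion on nutrient agar (pH 7.0) spread with centrifuged bacterial pellets from a 24 h culture, about 10^4–10^6 CFU/mL. Wells receive 100 µL of sample in DMSO: tested samples at 10 mg/mL, standard antibiotic at 30 μg/mL, DMSO as control. Incubation is 37 °C for 24 h. Inhibition zone in mm beyond the 6 mm well is measured three times by caliper and averaged. Three runs, mean ± SD.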

Bacillus subtilis [11] = assay: Antibacterial activity against Bacillus subtilis RCMB 000107 at 30 ug/ml after 24 hrs by diffusion agar technique; assay type: functional; settings: RCMB 000107, 24 h, read-out: IZ; in short: as §3
Staphylococcus aureus [12] = assay: Antibacterial activity against Staphylococcus aureus RCMB 000106 at 30 ug/ml after 24 hrs by diffusion agar technique; assay type: functional; settings: RCMB 000106, 24 h, read-out: IZ; in short: as §3
Candida albicans [13] = assay: Antifungal activity against Candida albicans RCMB 005002 at 30 ug/ml after 3 to 4 days by agar well diffusion method; assay type: functional; settings: read-out: IZ
In short: (§4)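 Reference antifungal tested at 30 μg/mL, 100 μL per well, on Sabouraud dextrose agar spread with 0.1 mL of a fungal culture at about 10^5 CFU/mL. Wells were bottom-sealed with 0.8% soft agar. Incubated 30 °C, 3–4 days. Inhibition zone (mm) measured three times by caliper and averaged; mean ± SD.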

[14] = tested on: Syncephalastrum racemosum; assay: Antifungal activity against Syncephalastrum racemosum RCMB 005003 at 30 ug/ml after 3 to 4 days by agar well diffusion method; assay type: functional; settings: read-out: IZ; in short: as §4
Geotrichum candidum [15] = assay: Antifungal activity against Geotrichum candidum RCMB 052006 at 30 ug/ml after 3 to 4 days by agar well diffusion method; assay type: functional; settings: read-out: IZ; in short: as §4
Aspergillus fumigatus [16] = assay: Antifungal activity against Aspergillus fumigatus RCMB 002003 at 30 ug/ml after 3 to 4 days by agar well diffusion method; assay type: functional; settings: read-out: IZ; in short: as §4

| Structure (SMILES) | zone of inhibition at 10000 µg/mL (Candida albicans [2]) | inhibition zone (IZ) (Escherichia coli [3]) | zone of inhibition at 10000 µg/mL (Staphylococcus aureus [4]) | zone of inhibition at 10000 µg/mL (Geotrichum candidum [5]) | zone of inhibition at 10000 µg/mL (Aspergillus fumigatus [6]) | inhibition zone (IZ) [7] | zone of inhibition at 10000 µg/mL (Bacillus subtilis [1]) | zone of inhibition at 10000 µg/mL (Escherichia coli [3]) | inhibition zone (IZ) (Pseudomonas aeruginosa [8]) | other results |
| --- | --- | --- | --- | --- | --- | --- | --- | --- | --- | --- |
| Cc1cc(C)n(/N=C/c2cccs2)c(=O)c1C#N | 12 mm | inactive | 14 mm | 13 mm | 11 mm | inactive | – | – | – | inhibition zone (IZ) (Bacillus subtilis [1]): inactive; zone of inhibition at 10000 µg/mL (Pseudomonas aeruginosa [8]): 14 mm |
| Cc1ccc2c(c1)cc(/C=N/n1c(C)cc(C)c(C#N)c1=O)c1nnnn12 | 15.4 mm | – | 23.2 mm | 18.4 mm | 15.2 mm | inactive | 24.3 mm | 11.2 mm | inactive | – |
| Cc1cc(C)n(N/C=C(\Nn2c(C)cc(C)c(C#N)c2=O)c2ccccc2)c(=O)c1C#N | 11 mm | – | 15 mm | 12 mm | 10 mm | inactive | 13.5 mm | 11.5 mm | inactive | – |
| Cc1cc(C)n(NC(=O)Nc2ccccc2)c(=O)c1C#N | 7.4 mm | – | 7.2 mm | 10.4 mm | 9.2 mm | inactive | 10.4 mm | 11.4 mm | inactive | – |
| Cc1cc(C)n(/N=C/c2cc3ccccc3nc2Cl)c(=O)c1C#N | 10.2 mm | inactive | – | 12.4 mm | 13.3 mm | inactive | – | – | inactive | inhibition zone (IZ) (Bacillus subtilis [1]): inactive; inhibition zone (IZ) (Staphylococcus aureus [4]): inactive |
| Cc1cc(C)n(NC(=S)Nc2ccccc2)c(=O)c1C#N | 11 mm | inactive | 15 mm | 12 mm | 10.2 mm | inactive | 13.5 mm | – | inactive | – |
| CN[C@@H]1[C@H](O[C@H]2[C@H](O[C@H]3[C@H](O)[C@@H](O)[C@H](N=C(N)N)[C@@H](O)[C@@H]3N=C(N)N)O[C@@H](C)[C@]2(O)C=O)O[C@@H](CO)[C@H](O)[C@H]1O [STREPTOMYCIN] | – | – | – | – | – | – | – | – | – | zone of inhibition at 30 µg/mL (Pseudomonas aeruginosa [9]): 24 mm; zone of inhibition at 30 µg/mL (Escherichia coli [10]): 25 mm; zone of inhibition at 30 µg/mL (Bacillus subtilis [11]): 29 mm; zone of inhibition at 30 µg/mL (Staphylococcus aureus [12]): 25 mm |
| COc1ccc(-c2cc(-c3cccs3)nc3sc(C(=O)Nn4c(C)cc(C)c(C#N)c4=O)c(N)c23)cc1 | 10 mm | inactive | 13 mm | 14 mm | 11.1 mm | inactive | 14.2 mm | – | inactive | – |
| Cc1cc(C)n(NC(=O)C(=O)CC(=O)c2cc3ccccc3o2)c(=O)c1C#N | – | – | 20.4 mm | – | – | inactive | 21.8 mm | 7.4 mm | inactive | inhibition zone (IZ) (Candida albicans [2]): inactive; inhibition zone (IZ) (Geotrichum candidum [5]): inactive; inhibition zone (IZ) (Aspergillus fumigatus [6]): inactive |
| Cc1cc(C)n(/N=C/c2ccc(F)cc2)c(=O)c1C#N | – | inactive | 14.9 mm | – | – | inactive | 15.2 mm | – | inactive | inhibition zone (IZ) (Candida albicans [2]): inactive; inhibition zone (IZ) (Geotrichum candidum [5]): inactive; inhibition zone (IZ) (Aspergillus fumigatus [6]): inactive |
| Cc1cc(C)n(N)c(=O)c1C#N | – | – | 14 mm | – | – | inactive | 17 mm | 22.8 mm | – | inhibition zone (IZ) (Candida albicans [2]): inactive; inhibition zone (IZ) (Geotrichum candidum [5]): inactive; inhibition zone (IZ) (Aspergillus fumigatus [6]): inactive; zone of inhibition at 10000 µg/mL (Pseudomonas aeruginosa [8]): 21.4 mm |
| Cc1cc(C)n(N2C(=O)c3ccccc3C2=O)c(=O)c1C#N | 18.2 mm | – | 24.4 mm | 21.4 mm | 19.2 mm | inactive | 25.4 mm | 10.8 mm | inactive | – |
| Cc1cc(C)n(/N=C/c2cn(-c3ccccc3)nc2-c2cc3ccccc3o2)c(=O)c1C#N | 15.5 mm | – | 21.2 mm | 16.5 mm | 14.2 mm | inactive | 23.2 mm | 11.5 mm | inactive | – |
| Cc1cc(C)n(N2C(=O)c3c(Br)c(Br)c(Br)c(Br)c3C2=O)c(=O)c1C#N | 20.2 mm | – | 26.4 mm | 23.5 mm | 22.5 mm | inactive | 26.4 mm | 12.6 mm | inactive | – |
| CC1(C)S[C@@H]2[C@H](NC(=O)Cc3ccccc3)C(=O)N2[C@H]1C(=O)O [PENICILLIN G] | – | – | – | – | – | – | – | – | – | zone of inhibition at 30 µg/mL (Pseudomonas aeruginosa [9]): 28.3 mm; zone of inhibition at 30 µg/mL (Escherichia coli [10]): 33.6 mm; zone of inhibition at 30 µg/mL (Bacillus subtilis [11]): 32.6 mm; zone of inhibition at 30 µg/mL (Staphylococcus aureus [12]): 29.5 mm |
| Cc1cc(C)n(/N=C/c2cc3ccccc3n3nnnc23)c(=O)c1C#N | 11.4 mm | – | 18.6 mm | 13.4 mm | 11.2 mm | inactive | 17.3 mm | 9.3 mm | inactive | – |
| Cc1cc(C)n(/N=C/c2c(C)nn(-c3ccccc3)c2Cl)c(=O)c1C#N | 13.2 mm | inactive | – | 11.5 mm | 10.3 mm | inactive | – | – | inactive | inhibition zone (IZ) (Bacillus subtilis [1]): inactive; inhibition zone (IZ) (Staphylococcus aureus [4]): inactive |
| Cc1ccc2nc(Cl)c(/C=N/n3c(C)cc(C)c(C#N)c3=O)cc2c1 | 12.4 mm | inactive | – | 13.2 mm | 14.5 mm | inactive | – | – | inactive | inhibition zone (IZ) (Bacillus subtilis [1]): inactive; inhibition zone (IZ) (Staphylococcus aureus [4]): inactive |
| CCC(C)n1ncn(-c2ccc(N3CCN(c4ccc(OCC5COC(Cn6cncn6)(c6ccc(Cl)cc6Cl)O5)cc4)CC3)cc2)c1=O (centres undefined) [ITRACONAZOLE] | – | – | – | – | – | – | – | – | – | zone of inhibition at 30 µg/mL (Candida albicans [13]): 26 mm; zone of inhibition at 30 µg/mL [14]: 22 mm; zone of inhibition at 30 µg/mL (Geotrichum candidum [15]): 27 mm; zone of inhibition at 30 µg/mL (Aspergillus fumigatus [16]): 28 mm |
| Clc1ccccc1C(c1ccccc1)(c1ccccc1)n1ccnc1 [CLOTRIMAZOLE] | – | – | – | – | – | – | – | – | – | zone of inhibition at 30 µg/mL (Candida albicans [13]): 18 mm; zone of inhibition at 30 µg/mL [14]: 20 mm; zone of inhibition at 30 µg/mL (Geotrichum candidum [15]): 23 mm; zone of inhibition at 30 µg/mL (Aspergillus fumigatus [16]): 26 mm |
